Data from ChEMBL document CHEMBL4024774 (J Med Chem, 2017).
Activity calls are given as the source filed them. The rule behind the calls is not given here.

Tests used:
[1] = Inhibition of […] uptake at human DAT […] mutant expressed in African green monkey COS7 cells after 90 mins; format: cell-based
Summary of the method: (§1)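 Whole COS7 cells transiently expressing human DAT WT or the Y156F mutant, washed in ice-cold uptake buffer. Incubated with [³H]WIN 35,428 and inhibitor (1 nM–1 mM, 12 concentrations) at 5 °C to equilibrium (>90 min). Triplicates. Ki from IC50 by nonlinear regression and Cheng–Prusoff. Ratio is Y156F Ki over WT Ki.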

[2] = target: T1, Sodium-dependent dopamine transporter (Homo sapiens, UniProt Q01959); experiment: Inhibition of […] uptake at wild type human DAT expressed in African green monkey COS7 cells after 90 mins; format: cell-based; summary of the method: as §1
T1 sequence (Q01959 whole entry): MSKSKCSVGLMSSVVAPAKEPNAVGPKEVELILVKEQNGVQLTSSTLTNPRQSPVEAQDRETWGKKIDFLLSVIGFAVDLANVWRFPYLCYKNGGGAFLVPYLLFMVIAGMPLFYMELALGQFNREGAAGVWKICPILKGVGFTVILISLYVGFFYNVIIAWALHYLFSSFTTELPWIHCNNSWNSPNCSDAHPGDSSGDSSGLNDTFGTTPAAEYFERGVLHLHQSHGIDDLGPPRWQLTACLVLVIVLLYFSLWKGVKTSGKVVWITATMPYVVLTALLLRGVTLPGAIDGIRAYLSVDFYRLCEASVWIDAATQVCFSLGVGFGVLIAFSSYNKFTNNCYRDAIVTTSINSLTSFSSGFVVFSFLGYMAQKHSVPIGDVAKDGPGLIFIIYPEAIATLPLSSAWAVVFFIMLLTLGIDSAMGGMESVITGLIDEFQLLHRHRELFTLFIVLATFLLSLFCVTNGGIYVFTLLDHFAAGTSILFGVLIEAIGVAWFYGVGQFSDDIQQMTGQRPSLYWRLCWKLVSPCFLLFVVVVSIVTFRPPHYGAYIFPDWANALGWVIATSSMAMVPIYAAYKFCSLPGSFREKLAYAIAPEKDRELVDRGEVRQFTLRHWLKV

[3] = target: Sodium-dependent dopamine transporter (Rattus norvegicus, UniProt P23977); experiment: Displacement of [3H]WIN35428 from Sprague-Dawley rat brain DAT after 120 mins by liquid scintillation counting method
Sodium-dependent dopamine transporter (Rattus norvegicus, UniProt P23977), sequence (P23977 whole entry): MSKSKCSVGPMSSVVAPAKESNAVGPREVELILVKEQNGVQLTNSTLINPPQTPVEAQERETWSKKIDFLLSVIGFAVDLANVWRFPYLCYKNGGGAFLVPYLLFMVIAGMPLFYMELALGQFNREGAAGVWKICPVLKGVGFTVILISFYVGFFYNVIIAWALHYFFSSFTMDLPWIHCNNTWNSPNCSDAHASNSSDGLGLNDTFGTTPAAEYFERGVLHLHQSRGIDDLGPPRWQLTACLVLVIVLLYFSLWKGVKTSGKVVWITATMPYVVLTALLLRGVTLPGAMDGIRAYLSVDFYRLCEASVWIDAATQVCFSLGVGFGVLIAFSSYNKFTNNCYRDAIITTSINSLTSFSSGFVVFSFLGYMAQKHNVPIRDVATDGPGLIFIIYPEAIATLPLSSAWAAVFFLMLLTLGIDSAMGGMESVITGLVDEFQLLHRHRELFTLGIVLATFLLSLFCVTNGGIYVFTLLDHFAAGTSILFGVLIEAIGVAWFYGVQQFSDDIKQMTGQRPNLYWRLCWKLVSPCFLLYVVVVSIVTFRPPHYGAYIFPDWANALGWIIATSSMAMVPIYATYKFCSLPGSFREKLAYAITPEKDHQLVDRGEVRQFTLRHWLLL
Summary of the method: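 Rat striatal membranes (male Sprague-Dawley) in sucrose phosphate buffer pH 7.4. […] Terminated by filtration on GF/B filters presoaked in 0.05% PEI, then scintillation counting.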

[4] = target: Sodium-dependent serotonin transporter (Rattus norvegicus, UniProt P31652); experiment: Displacement of [3H]citalopram from Sprague-Dawley rat brain SERT after 60 mins by liquid scintillation counting method
Sodium-dependent serotonin transporter, sequence (P31652 whole entry): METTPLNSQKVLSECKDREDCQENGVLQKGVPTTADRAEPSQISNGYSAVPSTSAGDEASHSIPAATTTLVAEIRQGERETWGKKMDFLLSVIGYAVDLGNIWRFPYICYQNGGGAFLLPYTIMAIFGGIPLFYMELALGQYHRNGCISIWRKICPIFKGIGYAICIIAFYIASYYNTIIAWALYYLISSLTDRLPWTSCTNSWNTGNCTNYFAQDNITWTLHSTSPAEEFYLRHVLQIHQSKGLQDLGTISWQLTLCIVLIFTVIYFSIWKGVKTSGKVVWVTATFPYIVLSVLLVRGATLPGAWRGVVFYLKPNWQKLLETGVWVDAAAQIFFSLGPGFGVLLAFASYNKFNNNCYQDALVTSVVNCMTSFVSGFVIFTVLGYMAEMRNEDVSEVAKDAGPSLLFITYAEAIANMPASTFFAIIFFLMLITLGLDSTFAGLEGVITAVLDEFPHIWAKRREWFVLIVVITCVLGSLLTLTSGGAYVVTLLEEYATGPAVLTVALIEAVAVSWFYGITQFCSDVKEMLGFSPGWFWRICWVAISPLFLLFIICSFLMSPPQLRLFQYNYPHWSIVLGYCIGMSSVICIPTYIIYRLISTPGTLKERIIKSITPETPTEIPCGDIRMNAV
Summary of the method: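 Male Sprague-Dawley rat brain stem membranes in 50 mM Tris with 120 mM NaCl and 5 mM KCl, pH 7.4. […] Nonspecific binding with 10 μM fluoxetine. Filtered on GF/B filters presoaked in 0.3% PEI, scintillation counted.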

[5] = Displacement of [3H]nisoxetine from Sprague-Dawley rat brain NET after 180 mins by liquid scintillation counting method
Summary of the method: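 Frontal cortex membranes from male Sprague-Dawley rats in 50 mM Tris, 120 mM NaCl, 5 mM KCl, pH 7.4. […] Nonspecific binding with 1 μM desipramine. Methanol level held constant across tubes. Filtered on GF/B filters in 0.05% PEI.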

[6] = Selectivity ratio of IC50 for human ERG expressed in HEK cells to Ki for Sprague-Dawley rat brain DAT; format: cell-based
[7] = target: T1, Sodium-dependent dopamine transporter; experiment: Inhibition of [3H]DA uptake at wild type human DAT expressed in African green monkey COS7 cells after 5 mins by beta scintillation counting method; format: cell-based
Summary of the method: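 COS7 cells transiently transfected with synthetic human DAT and assayed 2 days later. Preincubated with inhibitor (1 nM–1 mM, 12 concentrations) in HEPES uptake buffer pH 7.4 containing ascorbate and a COMT inhibitor. 6–10 nM [³H]DA added for 5 min at rt. Nonspecific uptake with 1 μM nomifensine. Cells lysed in SDS and scintillation counted. Run in triplicate. Ki from IC50 by Cheng–Prusoff.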

Homo sapiens = species on record: Homo sapiens; experiment: Selectivity ratio of Ki for human DAT […] mutant expressed in African green monkey COS7 cells to Ki for wild type human DAT expressed in African green monkey COS7 cells; format: cell-based; summary of the method: as §1
[8] = target: Voltage-gated inwardly rectifying potassium channel KCNH2 (Homo sapiens, UniProt Q12809); experiment: Displacement of [3H]Dofetilide from human ERG expressed in HEK cells after 180 mins by scintillation counting method; format: cell-based
Voltage-gated inwardly rectifying potassium channel KCNH2, sequence (Q12809 whole entry): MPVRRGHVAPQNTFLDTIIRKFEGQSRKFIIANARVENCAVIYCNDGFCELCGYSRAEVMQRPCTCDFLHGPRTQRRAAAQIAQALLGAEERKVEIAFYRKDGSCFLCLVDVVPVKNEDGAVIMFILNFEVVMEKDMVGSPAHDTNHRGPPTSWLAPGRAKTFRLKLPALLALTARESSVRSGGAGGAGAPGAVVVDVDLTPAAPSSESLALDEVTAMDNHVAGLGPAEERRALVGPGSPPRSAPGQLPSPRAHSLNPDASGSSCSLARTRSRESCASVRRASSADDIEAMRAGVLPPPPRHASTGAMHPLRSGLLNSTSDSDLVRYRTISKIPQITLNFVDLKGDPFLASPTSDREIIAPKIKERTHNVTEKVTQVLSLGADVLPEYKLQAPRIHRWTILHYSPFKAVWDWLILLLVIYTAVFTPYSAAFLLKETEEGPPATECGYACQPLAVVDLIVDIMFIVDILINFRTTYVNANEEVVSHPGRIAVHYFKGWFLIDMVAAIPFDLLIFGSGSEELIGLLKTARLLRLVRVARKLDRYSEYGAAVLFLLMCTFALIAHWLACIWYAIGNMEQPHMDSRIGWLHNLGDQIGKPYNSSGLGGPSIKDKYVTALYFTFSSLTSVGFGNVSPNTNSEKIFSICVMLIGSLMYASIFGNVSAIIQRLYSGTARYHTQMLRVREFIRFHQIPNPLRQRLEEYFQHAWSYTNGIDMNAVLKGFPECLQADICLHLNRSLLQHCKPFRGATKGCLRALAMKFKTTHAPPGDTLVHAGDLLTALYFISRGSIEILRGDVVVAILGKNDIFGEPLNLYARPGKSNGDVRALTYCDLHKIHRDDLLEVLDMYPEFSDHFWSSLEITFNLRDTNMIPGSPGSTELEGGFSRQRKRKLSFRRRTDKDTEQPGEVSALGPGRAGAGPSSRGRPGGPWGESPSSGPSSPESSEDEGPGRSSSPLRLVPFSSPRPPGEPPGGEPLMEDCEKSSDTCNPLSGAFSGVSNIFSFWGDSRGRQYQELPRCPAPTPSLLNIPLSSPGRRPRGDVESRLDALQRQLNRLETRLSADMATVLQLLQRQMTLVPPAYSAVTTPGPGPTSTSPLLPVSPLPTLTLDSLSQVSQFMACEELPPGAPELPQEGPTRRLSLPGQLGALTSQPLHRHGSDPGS

Liver = experiment: Metabolic stability in mouse liver microsomes assessed as parent compound remaining at 10 uM after 1 hr in presence of NADPH by LC/MS/MS analysis; format: ADME, microsome
Summary of the method: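 Mouse liver microsomes at 0.5 mg/mL with test compound at 10 μM final, in 100 mM potassium phosphate pH 7.4 with an NADPH regenerating system (1.3 mM NADPH). Reaction started by adding microsomes. Controls run without cofactor. Parent remaining measured by LC/MS/MS on a C18 column with formic acid/acetonitrile gradient. Triplicate.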

Mus musculus [9] = experiment: Decrease in locomotory activity in Swiss Webster mouse at 56 mg/kg, ip after 1 hr relative to control; format: functional; set-up: scale not given: the % may be the effect or the level left
Summary of the method: (§2)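 Male Swiss Webster mice, ambulatory activity counted in 40 cm³ clear acrylic chambers over a 1 h session with no prior habituation. Drug given i.p. at 1 mL/kg immediately before the session. 6 mice per dose, each used once. Analysed by ANOVA then Dunnett's test against vehicle.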

Mus musculus [10] = experiment: Effect on execution of behavioral task in Swiss Webster mouse assessed as overall group response rate at 0.3 to 30 mg/kg, ip relative to control; format: organism-based; conditions: in vivo
Summary of the method: (§3)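 Testing began after ≥85% correct responding on 4 consecutive sessions. Test drug given i.p. at 0.1–30 mg/kg, 5 or 30 min before the session, with 10 consecutive responses on either lever reinforced. ED50 taken from a linear fit. Response rate expressed as % of saline. 6 mice.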

Mus musculus [11] = experiment: Decrease in locomotory activity in Swiss Webster mouse at 3 to 30 mg/kg, ip after 1 hr relative to control; format: functional, organism-based; summary of the method: as §2
Mus musculus [12] = experiment: Effect on discriminating cocaine from saline in Swiss Webster mouse assessed as cocaine lever response at 0.3 to 30 mg/kg, ip administered 5 to 30 mins prior to training session relative to control; format: functional; summary of the method: as §3

Compound | Ki [1] [nM] | Ki [2] [nM] | Ki [3] [nM] | Ki [4] [nM] | Ki [5] [nM] | Selectivity ratio [6] | Ki [7] [nM] | Ratio Ki (Homo sapiens) | IC50 [8] [nM] | Stability (Liver) [%] | Activity (Mus musculus [9]) [%] | Activity (Mus musculus [10]) [%] | Activity (Mus musculus [11]) | Activity (Mus musculus [12]) [%]
CC(C)[C@@H](N)CN1C2CCC1CC(OC(c1ccc(F)cc1)c1ccc(F)cc1)C2 (stereo partly drawn) | 307 | 81 | 13.2 | 3870 | 2130 | 345 | 133 | 3.8 |  |  |  |  |  | 
Fc1ccc(C(NC2CC3CCC(C2)N3CCN2CCCCC2)c2ccc(F)cc2)cc1 (stereo not drawn) |  |  | 10.6 | 3780 | 612 |  |  |  |  |  |  |  |  | 
CN1C2CCC1[C@@H](c1cc(-c3ccc(F)cc3)no1)[C@@H](OC(c1ccc(F)cc1)c1ccc(F)cc1)C2 (mixture of isomers) |  |  | 69.2 | 2990 | 1640 |  |  |  |  |  |  |  |  | 
Cc1ccc(-c2cc(C3C(c4ccc(Cl)cc4)CC4CCC3N4C)on2)cc1 (stereo not drawn) | 140 | 35 | 10.7 | 23500 | 1170 |  | 16 | 4 |  |  |  |  |  | 
CCOC(=O)[C@@H]1C2CCC(C[C@@H]1OC(c1ccc(F)cc1)c1ccc(F)cc1)N2CCc1c[nH]c2ccccc12 (mixture of isomers) | 1080 | 147 | 26.1 | 746 | 1450 |  | 944 |  |  |  |  |  |  | 
CCOC(=O)[C@@H]1C2CCC(C[C@@H]1OC(c1ccc(F)cc1)c1ccc(F)cc1)N2C[C@H](N)C(C)C (mixture of isomers) | 1560 | 221 | 53.8 | 1370 | 4470 |  | 1050 | 7.1 |  |  |  |  |  | 
CCCCN1C2CCC1CC(NC(c1ccc(F)cc1)c1ccc(F)cc1)C2 (stereo not drawn) | 355 | 24 |  |  |  |  | 62 | 15 |  |  |  |  |  | 
CN1C2CCC1[C@@H](c1cc(-c3ccccc3)no1)[C@@H](OC(c1ccc(F)cc1)c1ccc(F)cc1)C2 (mixture of isomers) | 3490 | 1480 | 60.8 | 3830 | 1100 |  | 1300 | 2.4 |  |  |  |  |  | 
CN1C2CCC1[C@@H](c1cc(-c3ccccc3)no1)C(OC(c1ccc(F)cc1)c1ccc(F)cc1)C2 (single isomer, unassigned) | 183 | 28 | 14.4 | 1320 | 413 |  | 212 | 6.5 |  |  |  |  |  | 
Fc1ccc(C(OC2CC3CCC(C2)N3CCN2CCCCC2)c2ccc(F)cc2)cc1 (stereo not drawn) |  |  | 13.2 | 1460 | 370 |  |  |  |  |  |  |  |  | 
CCOC(=O)[C@@H]1C2CCC(C[C@@H]1OC(c1ccc(F)cc1)c1ccc(F)cc1)N2CC1CC1 (mixture of isomers) |  |  | 12 | 3730 | 555 |  |  |  |  |  |  |  |  | 
CN(C)CCN1C2CCC1CC(OC(c1ccc(F)cc1)c1ccc(F)cc1)C2 (stereo not drawn) | 63 | 10 | 12 | 3150 | 933 | 686 | 47 | 6.3 | 8230 | 88 | 14 | < 50 | Active | 23
C=C[C@@H]1C2CCC(C[C@@H]1OC(c1ccc(F)cc1)c1ccc(F)cc1)N2CCN(C)C (mixture of isomers) |  |  | 13.5 | 5100 |  |  |  |  |  |  |  |  |  | 
Cc1ccc(-c2cc([C@@H]3C4CCC(C[C@@H]3OC(c3ccc(F)cc3)c3ccc(F)cc3)N4C)on2)cc1 (mixture of isomers) |  |  | 93.5 | 4410 | 2710 |  |  |  |  |  |  |  |  | 
Fc1ccc(C(OC2CC3CCC(C2)N3CCc2c[nH]c3ccccc23)c2ccc(F)cc2)cc1 (stereo not drawn) | 1700 | 253 | 29.2 | 490 | 7350 |  |  | 6.7 |  |  |  |  |  | 
NCCN1C2CCC1CC(OC(c1ccc(F)cc1)c1ccc(F)cc1)C2 (stereo not drawn) |  |  | 5.59 | 4600 | 1420 |  |  |  |  |  |  |  |  | 
CN(C)CCN1C2CCC1CC(NC(c1ccc(F)cc1)c1ccc(F)cc1)C2 (stereo not drawn) | 202 | 16 | 14.3 | 12000 | 4010 | 383 | 40 | 20 | 5480 |  |  |  |  | 
CC(C)[C@@H](N)CN1C2CCC1CC(NC(c1ccc(F)cc1)c1ccc(F)cc1)C2 (stereo partly drawn) |  |  | 21 | 5400 | 2350 |  |  |  |  |  |  |  |  | 
CN1C2CCC1[C@@H](c1cc(-c3ccc(Cl)cc3)no1)[C@@H](OC(c1ccc(F)cc1)c1ccc(F)cc1)C2 (mixture of isomers) |  |  | 66.6 | 756 | 1580 |  |  |  |  |  |  |  |  | 
Fc1ccc(C(OC2CC3CCC(C2)N3CC2CC2)c2ccc(F)cc2)cc1 (stereo not drawn) |  |  | 24.6 | 1420 | 1640 | 161 |  |  | 3960 |  |  |  |  | 
Cc1ccc(C2CC3CCC(C2c2cc(-c4ccc(Cl)cc4)no2)N3C)cc1 (stereo not drawn) | 242 | 27 | 8.55 | 29100 | 887 |  | 9.7 | 9 |  |  |  |  |  | 
